ChEMBL document CHEMBL1152689, “Synthesis, tautomerism, and antimicrobial, anti-HCV, anti-SSPE, antioxidant, and antitumor activities of arylazobenzosuberones” (Bioorg Med Chem, 2009)
Converted amounts (≈) assume the structure as drawn. The source made the active and inactive calls. The calls are words filed in the database; no cut-off is given here.

Key:
[1] = system: Pseudomonas aeruginosa; assay: Antimicrobial activity against Pseudomonas aeruginosa at 1.25 ug/mL by agar diffusion method; assay type: functional; conditions: read-out: IZ
[2] = system: Syncephalastrum racemosum; assay: Antimicrobial activity against Syncephalastrum racemosum at 2.5 ug/mL by agar diffusion method; assay type: functional; conditions: read-out: IZ
[3] = system: Penicillium italicum; assay: Antimicrobial activity against Penicillium italicum at 1.25 ug/mL by agar diffusion method; assay type: functional; conditions: read-out: IZ
[4] = system: MC-38; assay: Antitumor activity against mouse Colon 38 cells implanted in iv dosed C57BL/6 mouse administered as single dose; assay type: functional, organism-based
Summary of the method: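 Female C57BL/6 mice, 6 weeks old, given about 30 mg Colon 38 tumor tissue s.c. in the flank. Randomized into groups of n = 5 when tumors reached about 300 mm3 (day 1). Compound in 5% glucose given as a single iv tail-vein dose on day 1; controls received 5% glucose. Tumor volume = (length × width²)/2 and body weight tracked.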

[5] = system: Staphylococcus aureus; assay: Antimicrobial activity against Staphylococcus aureus by agar diffusion method; assay type: functional
Summary of the method: (§1)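 Agar diffusion on plates against bacteria and fungi. MIC taken as the lowest concentration giving no visible growth on the plate.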

[6] = system: Escherichia coli; assay: Antimicrobial activity against Escherichia coli at 2.5 ug/mL by agar diffusion method; assay type: functional; conditions: read-out: IZ
[7] = system: Aspergillus fumigatus; assay: Antimicrobial activity against Aspergillus fumigatus at 5 ug/mL by agar diffusion method; assay type: functional; conditions: read-out: IZ
[8] = system: Bacillus subtilis; assay: Antimicrobial activity against Bacillus subtilis at 1.25 ug/mL by agar diffusion method; assay type: functional; conditions: read-out: IZ
[9] = system: Staphylococcus aureus; assay: Antimicrobial activity against Staphylococcus aureus at 5 ug/mL by agar diffusion method; assay type: functional; conditions: read-out: IZ
[10] = system: Staphylococcus aureus; assay: Antimicrobial activity against Staphylococcus aureus at 2.5 ug/mL by agar diffusion method; assay type: functional; conditions: read-out: IZ
[11] = system: Escherichia coli; assay: Antimicrobial activity against Escherichia coli by agar diffusion method; assay type: functional; summary of the method: as §1
[12] = system: Aspergillus fumigatus; assay: Antimicrobial activity against Aspergillus fumigatus at 1.25 ug/mL by agar diffusion method; assay type: functional; conditions: read-out: IZ
[13] = system: Syncephalastrum racemosum; assay: Antimicrobial activity against Syncephalastrum racemosum at 1.25 ug/mL by agar diffusion method; assay type: functional; conditions: read-out: IZ
[14] = system: Pseudomonas aeruginosa; assay: Antimicrobial activity against Pseudomonas aeruginosa at 5 ug/mL by agar diffusion method; assay type: functional; conditions: read-out: IZ
[15] = molecular target: DNA topoisomerase 2-alpha (Mus musculus) (UniProt Q01320); assay: Inhibition of topoisomerase 2 from mouse P388 cells assessed as relaxation of pBR322 DNA by agarose gel electrophoresis relative to etoposide; assay type: cell-based
Summary of the method: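 Topoisomerase II purified from P388 cells. One unit relaxes 0.125 µg supercoiled pBR322 DNA, incubated with or without inhibitor at 30 °C for 1 h in 50 mM Tris-HCl pH 8.0, 100 mM KCl, 10 mM MgCl2, 0.5 mM DTT, 1 mM ATP and 30 µg/ml BSA. Products run on 0.7% agarose in TBE, stained with ethidium bromide and imaged under UV.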

[16] = system: Bacillus subtilis; assay: Antimicrobial activity against Bacillus subtilis by agar diffusion method; assay type: functional; summary of the method: as §1
[17] = system: Measles morbillivirus; assay: Antiviral activity against Measles virus infected in intracranially dosed hamster assessed as inhibition of subacute sclerosing panencephalitis; assay type: functional
Summary of the method: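 Hamsters under ether anesthesia injected intracranially, into the subarachnoid space at 2 mm depth, at 5, 10 and 20 mg/kg/day for 10 days. Four animals per group sacrificed on days 1–20. Brains homogenized in PBS and centrifuged, supernatant deproteinized with ethanol, then MIC in brain tissue determined by HPLC and bioassay.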

[18] = system: Escherichia coli; assay: Antimicrobial activity against Escherichia coli at 1.25 ug/mL by agar diffusion method; assay type: functional; conditions: read-out: IZ
[19] = system: Staphylococcus aureus; assay: Antimicrobial activity against Staphylococcus aureus at 1.25 ug/mL by agar diffusion method; assay type: functional; conditions: read-out: IZ
[20] = system: Candida albicans; assay: Antimicrobial activity against Candida albicans at 2.5 ug/mL by agar diffusion method; assay type: functional; conditions: read-out: IZ
[21] = system: Pseudomonas aeruginosa; assay: Antimicrobial activity against Pseudomonas aeruginosa at 2.5 ug/mL by agar diffusion method; assay type: functional; conditions: read-out: IZ
[22] = system: Bacillus subtilis; assay: Antimicrobial activity against Bacillus subtilis at 2.5 ug/mL by agar diffusion method; assay type: functional; conditions: read-out: IZ
[23] = Antioxidant activity assessed as inhibition of peroxynitrite-mediated 3-nitrotyrosine formation by HPLC; assay type: functional
Summary of the method: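 Tyrosine and peroxynitrite, each 100 µM, reacted with compound at 0–300 µM in 100 mM phosphate buffer pH 7.4 at 37 °C for 15 min. Peroxynitrite made from acidified H2O2 plus KNO2, quenched with NaOH, and kept on ice no longer than 30 min before use.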

[24] = system: Candida albicans; assay: Antimicrobial activity against Candida albicans by agar diffusion method; assay type: functional; summary of the method: as §1
[25] = system: Hepatitis C virus; assay: Antiviral activity against HCV by cell based replicon assay; assay type: functional, Hepacivirus hominis
Summary of the method: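 HCV replicon cells plated at 1×10^4 per well. Next day incubated at 37 °C with serially diluted compound in DMEM with 2% FBS and 0.5% DMSO. HCV RNA copy number measured by quantitative RT-PCR on total cellular RNA. Each point is the average of five replicates. Cytotoxicity measured by MTS in parallel.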

[26] = system: Penicillium italicum; assay: Antimicrobial activity against Penicillium italicum at 5 ug/mL by agar diffusion method; assay type: functional; conditions: read-out: IZ
[27] = system: Syncephalastrum racemosum; assay: Antimicrobial activity against Syncephalastrum racemosum at 5 ug/mL by agar diffusion method; assay type: functional; conditions: read-out: IZ
[28] = system: Escherichia coli; assay: Antimicrobial activity against Escherichia coli at 5 ug/mL by agar diffusion method; assay type: functional; conditions: read-out: IZ
[29] = system: Penicillium italicum; assay: Antimicrobial activity against Penicillium italicum at 2.5 ug/mL by agar diffusion method; assay type: functional; conditions: read-out: IZ
[30] = system: Bacillus subtilis; assay: Antimicrobial activity against Bacillus subtilis at 5 ug/mL by agar diffusion method; assay type: functional; conditions: read-out: IZ
[31] = system: Aspergillus fumigatus; assay: Antimicrobial activity against Aspergillus fumigatus by agar diffusion method; assay type: functional; summary of the method: as §1
[32] = system: Syncephalastrum racemosum; assay: Antimicrobial activity against Syncephalastrum racemosum by agar diffusion method; assay type: functional; summary of the method: as §1
[33] = system: Aspergillus fumigatus; assay: Antimicrobial activity against Aspergillus fumigatus at 2.5 ug/mL by agar diffusion method; assay type: functional; conditions: read-out: IZ
[34] = system: Radical scavenging activity; assay: Antioxidant activity assessed as DPPH free radical scavenging activity by measuring reduction in DPPH absorbance by ELISA relative to untreated control; assay type: functional; parameters: concentration or dose not given beside the values
Summary of the method: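 Test compounds dissolved in DMSO, ascorbic acid standard in water, both serially diluted. 10 µl sample added to 90 µl of 100 µM DPPH in methanol and kept in the dark at 37 °C for 30 min. Absorbance read at 515 nm. Blank is DMSO plus DPPH. % reduction = (A_B − A_A)/A_B × 100. Run in triplicate.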

[35] = system: Penicillium italicum; assay: Antimicrobial activity against Penicillium italicum by agar diffusion method; assay type: functional; summary of the method: as §1
[36] = molecular target: T1, DNA topoisomerase 1 (Homo sapiens) (UniProt P11387); assay: Inhibition of topoisomerase 1 relative to etoposide
T1 sequence (whole entry): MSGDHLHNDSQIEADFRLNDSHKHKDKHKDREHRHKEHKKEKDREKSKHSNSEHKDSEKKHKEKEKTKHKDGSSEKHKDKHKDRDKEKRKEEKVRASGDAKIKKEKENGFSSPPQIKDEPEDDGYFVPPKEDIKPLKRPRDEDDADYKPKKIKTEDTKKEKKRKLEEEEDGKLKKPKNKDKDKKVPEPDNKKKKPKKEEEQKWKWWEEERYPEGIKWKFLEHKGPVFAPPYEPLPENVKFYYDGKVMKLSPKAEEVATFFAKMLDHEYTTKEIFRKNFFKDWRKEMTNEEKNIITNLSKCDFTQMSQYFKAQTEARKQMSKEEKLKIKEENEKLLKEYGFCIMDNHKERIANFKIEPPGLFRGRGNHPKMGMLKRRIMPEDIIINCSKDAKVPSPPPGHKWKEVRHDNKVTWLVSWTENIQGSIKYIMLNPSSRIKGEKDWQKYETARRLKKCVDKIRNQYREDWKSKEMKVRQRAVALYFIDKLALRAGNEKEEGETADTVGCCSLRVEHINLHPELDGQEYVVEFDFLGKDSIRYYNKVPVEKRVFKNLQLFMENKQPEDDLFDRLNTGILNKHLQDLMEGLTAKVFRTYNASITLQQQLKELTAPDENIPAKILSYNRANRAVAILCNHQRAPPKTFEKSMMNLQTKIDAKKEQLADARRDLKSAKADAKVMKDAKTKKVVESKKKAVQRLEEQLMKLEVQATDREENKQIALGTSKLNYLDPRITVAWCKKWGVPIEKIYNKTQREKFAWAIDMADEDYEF

[37] = system: Candida albicans; assay: Antimicrobial activity against Candida albicans at 1.25 ug/mL by agar diffusion method; assay type: functional; conditions: read-out: IZ
[38] = system: Candida albicans; assay: Antimicrobial activity against Candida albicans at 5 ug/mL by agar diffusion method; assay type: functional; conditions: read-out: IZ

DNA topoisomerase 2-alpha (Mus musculus), sequence (Q01320 whole entry): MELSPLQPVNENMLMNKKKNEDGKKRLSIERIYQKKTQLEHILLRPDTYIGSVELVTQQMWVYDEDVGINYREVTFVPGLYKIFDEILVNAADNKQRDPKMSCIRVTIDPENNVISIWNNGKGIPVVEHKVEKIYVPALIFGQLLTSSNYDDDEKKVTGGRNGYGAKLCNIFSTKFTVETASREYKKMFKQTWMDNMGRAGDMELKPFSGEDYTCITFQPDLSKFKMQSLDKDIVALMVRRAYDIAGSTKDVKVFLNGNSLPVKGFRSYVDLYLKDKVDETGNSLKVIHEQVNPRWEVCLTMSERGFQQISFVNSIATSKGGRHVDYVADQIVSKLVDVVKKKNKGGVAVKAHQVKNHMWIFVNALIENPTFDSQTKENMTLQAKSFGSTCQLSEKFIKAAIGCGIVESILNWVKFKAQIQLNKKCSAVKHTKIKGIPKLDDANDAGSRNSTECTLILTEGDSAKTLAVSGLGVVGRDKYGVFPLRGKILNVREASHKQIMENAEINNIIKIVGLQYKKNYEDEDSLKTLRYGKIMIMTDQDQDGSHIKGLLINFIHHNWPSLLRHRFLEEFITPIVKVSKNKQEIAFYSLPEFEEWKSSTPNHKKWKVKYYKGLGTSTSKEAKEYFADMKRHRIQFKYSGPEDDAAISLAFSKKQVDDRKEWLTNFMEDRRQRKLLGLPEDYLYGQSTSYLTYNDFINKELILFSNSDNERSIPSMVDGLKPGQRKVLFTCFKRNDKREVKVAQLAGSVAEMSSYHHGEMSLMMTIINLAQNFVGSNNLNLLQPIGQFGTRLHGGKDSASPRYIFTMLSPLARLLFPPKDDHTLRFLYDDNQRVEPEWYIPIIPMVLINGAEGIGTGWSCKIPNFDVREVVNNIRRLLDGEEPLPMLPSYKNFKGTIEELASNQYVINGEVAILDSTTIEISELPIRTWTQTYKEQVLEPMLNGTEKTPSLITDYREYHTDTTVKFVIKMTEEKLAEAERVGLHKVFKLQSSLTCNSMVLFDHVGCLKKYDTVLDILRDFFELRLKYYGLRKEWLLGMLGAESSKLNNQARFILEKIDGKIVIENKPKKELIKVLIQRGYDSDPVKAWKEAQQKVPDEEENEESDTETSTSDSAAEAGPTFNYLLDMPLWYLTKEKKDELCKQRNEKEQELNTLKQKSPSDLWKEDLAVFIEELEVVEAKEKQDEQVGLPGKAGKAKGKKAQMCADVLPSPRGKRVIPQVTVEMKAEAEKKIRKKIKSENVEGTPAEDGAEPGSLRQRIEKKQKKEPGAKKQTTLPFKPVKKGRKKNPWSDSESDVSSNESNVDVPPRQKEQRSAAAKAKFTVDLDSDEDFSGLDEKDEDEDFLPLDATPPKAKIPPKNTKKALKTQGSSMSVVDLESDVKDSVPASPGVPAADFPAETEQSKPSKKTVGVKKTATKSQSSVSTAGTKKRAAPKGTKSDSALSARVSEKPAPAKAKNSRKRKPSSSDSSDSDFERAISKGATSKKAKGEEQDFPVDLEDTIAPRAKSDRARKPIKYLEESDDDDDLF

Row | SMILES | zone of inhibition at 1.25 µg/mL [1] | zone of inhibition at 2.5 µg/mL [2] | zone of inhibition at 1.25 µg/mL [3] | Activity [4] | MIC [5] | zone of inhibition at 2.5 µg/mL [6] | zone of inhibition at 5 µg/mL [7] | zone of inhibition at 1.25 µg/mL [8] | zone of inhibition at 5 µg/mL [9] | zone of inhibition at 2.5 µg/mL [10] | zone of inhibition at 1.25 µg/mL [12] | zone of inhibition at 1.25 µg/mL [13] | zone of inhibition at 5 µg/mL [14] | Ratio [15] | MIC [16] | MIC [17] | zone of inhibition at 1.25 µg/mL [18] | zone of inhibition at 1.25 µg/mL [19] | zone of inhibition at 2.5 µg/mL [20] | zone of inhibition at 2.5 µg/mL [21] | also measured
1 | Cc1cccc(N/N=C2\CCCc3ccccc3C2=O)c1 | 0 mm | 12 mm | 3 mm | Active | 0.625 µg/mL (≈ 2.25 µM) | 6 mm | 22 mm | 8 mm | 12 mm | 8 mm | 9 mm | 8 mm | 0 mm | 4.66 | 0.313 µg/mL (≈ 1.12 µM) | 6.01 µg/mL (≈ 21.6 µM) | 0 mm | 5 mm | 6 mm | 0 mm | MIC [11]: 2.5 µg/mL (≈ 8.98 µM); zone of inhibition at 2.5 µg/mL [22]: 10 mm; IC50 [23]: 55.1 µM; MIC [24]: 1.25 µg/mL (≈ 4.49 µM); MIC [25]: 1.02 µg/mL (≈ 3.67 µM); zone of inhibition at 5 µg/mL [26]: 14 mm; zone of inhibition at 5 µg/mL [27]: 19 mm; zone of inhibition at 5 µg/mL [28]: 12 mm; zone of inhibition at 2.5 µg/mL [29]: 6 mm; zone of inhibition at 5 µg/mL [30]: 15 mm; MIC [31]: 0.313 µg/mL (≈ 1.12 µM); MIC [32]: 0.313 µg/mL (≈ 1.12 µM); zone of inhibition at 2.5 µg/mL [33]: 14 mm; Activity [34]: 83.1%; MIC [35]: 1.25 µg/mL (≈ 4.49 µM); Ratio [36]: 4.46; zone of inhibition at 1.25 µg/mL [37]: 2 mm; zone of inhibition at 5 µg/mL [38]: 9 mm
2 | CC(=O)c1ccc(N/N=C2\CCCc3ccccc3C2=O)cc1 | 0 mm | 9 mm | 4 mm | Active | 0.625 µg/mL (≈ 2.04 µM) | 0 mm | 20 mm | 7 mm | 15 mm | 8 mm | 6 mm | 6 mm | 0 mm | 4.33 | 0.313 µg/mL (≈ 1.02 µM) | 6.12 µg/mL (≈ 20 µM) | 0 mm | 5 mm | 7 mm | 0 mm | zone of inhibition at 2.5 µg/mL [22]: 10 mm; IC50 [23]: 56.1 µM; MIC [24]: 1.25 µg/mL (≈ 4.08 µM); MIC [25]: 1.09 µg/mL (≈ 3.56 µM); zone of inhibition at 5 µg/mL [26]: 17 mm; zone of inhibition at 5 µg/mL [27]: 16 mm; zone of inhibition at 5 µg/mL [28]: 12 mm; zone of inhibition at 2.5 µg/mL [29]: 6 mm; zone of inhibition at 5 µg/mL [30]: 16 mm; MIC [31]: 0.625 µg/mL (≈ 2.04 µM); MIC [32]: 0.313 µg/mL (≈ 1.02 µM); zone of inhibition at 2.5 µg/mL [33]: 11 mm; Activity [34]: 81%; MIC [35]: 1.25 µg/mL (≈ 4.08 µM); Ratio [36]: 4.3; zone of inhibition at 1.25 µg/mL [37]: 3 mm; zone of inhibition at 5 µg/mL [38]: 10 mm
